Measurements taken from ChEMBL document CHEMBL2440036, “3-[2-(Aminomethyl)-5-[(pyridin-4-yl)carbamoyl]phenyl] benzoates as soft ROCK inhibitors” (Bioorg Med Chem Lett, 2013).
Calls of active or inactive are those of the source. The calls are words filed in the database; no cut-off is given here.

Columns and labels:
[1] = Stability of the compound in PBS buffer at pH 7.4; format: physicochemical
[2] = Half life in human plasma by LC-MS/MS analysis; format: ADME, cell-free
[3] = molecular target: Rho-associated protein kinase 2 (Homo sapiens, UniProt O75116); experiment: Inhibition of ROCK2 (unknown origin) using long S6 kinase peptide as substrate by radiometric assay
Chain of Rho-associated protein kinase 2 (O75116 whole entry): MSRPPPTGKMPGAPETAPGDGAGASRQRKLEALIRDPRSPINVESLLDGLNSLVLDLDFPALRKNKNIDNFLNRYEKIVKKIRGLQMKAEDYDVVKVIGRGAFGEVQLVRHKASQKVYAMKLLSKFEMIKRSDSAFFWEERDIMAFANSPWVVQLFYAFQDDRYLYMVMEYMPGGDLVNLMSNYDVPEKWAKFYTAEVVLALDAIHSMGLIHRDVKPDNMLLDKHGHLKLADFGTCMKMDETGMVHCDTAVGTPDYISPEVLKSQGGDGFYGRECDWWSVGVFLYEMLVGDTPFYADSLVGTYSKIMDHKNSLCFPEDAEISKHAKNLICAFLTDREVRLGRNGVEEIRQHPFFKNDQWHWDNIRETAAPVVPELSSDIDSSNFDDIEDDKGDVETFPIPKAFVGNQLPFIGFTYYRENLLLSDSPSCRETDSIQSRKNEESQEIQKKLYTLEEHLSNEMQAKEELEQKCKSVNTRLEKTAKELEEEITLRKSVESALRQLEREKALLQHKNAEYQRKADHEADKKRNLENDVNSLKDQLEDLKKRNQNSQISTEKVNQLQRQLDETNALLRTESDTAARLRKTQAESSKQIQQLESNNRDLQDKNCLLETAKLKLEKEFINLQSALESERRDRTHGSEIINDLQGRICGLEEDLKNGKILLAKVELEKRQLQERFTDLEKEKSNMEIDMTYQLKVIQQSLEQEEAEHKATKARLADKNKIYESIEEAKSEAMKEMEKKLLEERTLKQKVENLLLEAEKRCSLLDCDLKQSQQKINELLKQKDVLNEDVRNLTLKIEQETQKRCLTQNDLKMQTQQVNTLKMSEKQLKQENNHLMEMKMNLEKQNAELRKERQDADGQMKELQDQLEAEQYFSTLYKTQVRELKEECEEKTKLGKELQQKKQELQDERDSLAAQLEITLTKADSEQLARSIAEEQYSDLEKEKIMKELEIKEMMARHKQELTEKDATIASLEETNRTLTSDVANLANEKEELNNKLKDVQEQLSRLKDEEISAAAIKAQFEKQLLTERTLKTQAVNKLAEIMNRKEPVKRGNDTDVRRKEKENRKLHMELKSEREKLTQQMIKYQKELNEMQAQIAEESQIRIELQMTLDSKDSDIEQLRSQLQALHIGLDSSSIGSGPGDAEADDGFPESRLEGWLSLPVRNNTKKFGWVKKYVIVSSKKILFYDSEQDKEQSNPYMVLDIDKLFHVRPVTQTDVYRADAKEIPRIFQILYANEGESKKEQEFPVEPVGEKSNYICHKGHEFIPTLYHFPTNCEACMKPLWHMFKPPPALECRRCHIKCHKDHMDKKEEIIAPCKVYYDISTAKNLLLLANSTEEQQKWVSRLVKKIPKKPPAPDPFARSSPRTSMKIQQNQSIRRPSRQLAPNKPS

[4] = Drug degradation in human plasma after 60 mins by LC-MS/MS analysis; format: ADME, cell-free; settings: read-out: Drug degradation
[5] = Apparent permeability of the compound at 10 uM after 5 hrs by PAMPA; format: ADME
[6] = Inhibition of ROCK in rat A7r5 cells assessed as inhibition of MLC phosphorylation by direct ELISA; format: cell-based
[7] = organism: Oryctolagus cuniculus; experiment: Toxicity in New Zealand white rabbit assessed as hyperemia; format: organism-based; settings: in vivo
[8] = system: Oryctolagus cuniculus; experiment: Reduction of IOP in New Zealand white rabbit eye administered topically after 3 hrs relative to baseline; format: functional; design: scale not given: the % may be the effect or the level left
[9] = system: Oryctolagus cuniculus; experiment: Reduction of IOP in New Zealand white rabbit eye administered topically after 6 hrs relative to vehicle-treated control; format: functional
[10] = Half life in aqueous humor of New Zealand white rabbit assessed as specific hydrolytic activity at 20 uM by LC-MS/MS analysis; format: ADME, tissue-based, Oryctolagus cuniculus, Aqueous humor of eyeball
How it was run: (§1)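 Test compound was incubated with ocular tissues from ocular normotensive New Zealand White rabbits, and its degradation rate was followed. Specific hydrolytic activity (pmol min-1 mg-1) was calculated by normalizing the degradation rate to tissue weight. Aqueous humor half-life refers to undiluted aqueous humor.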

[11] = Drug degradation in cornea of New Zealand white rabbit assessed as specific hydrolytic activity at 20 uM after 4 hrs by LC-MS/MS analysis; format: ADME, tissue-based, Oryctolagus cuniculus; how it was run: as §1
[12] = Drug degradation in sclera of New Zealand white rabbit assessed as specific hydrolytic activity at 20 uM after 4 hrs by LC-MS/MS analysis; format: ADME, tissue-based, Oryctolagus cuniculus; how it was run: as §1
[13] = Drug degradation in conjunctiva of New Zealand white rabbit assessed as specific hydrolytic activity at 20 uM after 4 hrs by LC-MS/MS analysis; format: ADME, tissue-based, Oryctolagus cuniculus; how it was run: as §1
[14] = Drug degradation in vitreous humor of New Zealand white rabbit assessed as specific hydrolytic activity at 20 uM after 4 hrs by LC-MS/MS analysis; format: ADME, tissue-based, Oryctolagus cuniculus; how it was run: as §1
[15] = Drug degradation in aqueous humor of New Zealand white rabbit assessed as specific hydrolytic activity at 20 uM after 4 hrs by LC-MS/MS analysis; format: ADME, tissue-based, Oryctolagus cuniculus, Aqueous humor of eyeball; how it was run: as §1

Compound	Stability [1]	half-life [2]	IC50 [3]	EC50 [6]	other results
NCc1ccc(C(=O)Nc2ccncc2F)cc1-c1cccc(C(=O)OCC2CC2)c1	Stable	18 min	2.7 nM		
NCc1ccc(C(=O)Nc2ccncc2)cc1-c1cccc(C(=O)O)c1		> 120 min	167 nM	> 1000 nM	metabolised at 1 h [4]: < 5%; Papp at 5 h, 10 µM [5]: < 0.01 ×10⁻⁶ cm/s
NCc1ccc(C(=O)Nc2ccncc2F)cc1-c1cccc(C(=O)OCC2CCCCO2)c1 (stereo not given)	Stable	7 min	12 nM		
NCc1ccc(C(=O)Nc2ccncc2)cc1-c1cccc(C(=O)OCC2CCCC2)c1	Stable	31 min	5 nM	70 nM	
NCc1ccc(C(=O)Nc2ccncc2F)cc1-c1cccc(C(=O)OCCO)c1	Stable	81 min	1.4 nM		
CC(C)OCCOC(=O)c1cccc(-c2cc(C(=O)Nc3ccncc3F)ccc2CN)c1	Stable	6 min	37 nM		
COC(=O)c1ccc(-c2cc(C(=O)Nc3ccncc3)ccc2CN)cc1			102 nM		
NCc1ccc(C(=O)Nc2ccncc2F)cc1-c1cccc(C(=O)Oc2ccccc2)c1	Stable	7 min	6.2 nM		
CCCCCCOC(=O)c1cccc(-c2cc(C(=O)Nc3ccncc3)ccc2CN)c1	Stable	50 min	22 nM		
NCc1ccc(C(=O)Nc2ccncc2F)cc1-c1cccc(C(=O)OCC2CCC2)c1	Stable	13 min	4.3 nM		
COCCOC(=O)c1cccc(-c2cc(C(=O)Nc3ccncc3)ccc2CN)c1	Stable	12 min	3.6 nM	170 nM	
NCc1ccc(C(=O)Nc2ccncc2)cc1-c1cccc(C(=O)OC2CCCCC2)c1	Unstable	> 120 min	20 nM		
COC(=O)c1cccc(-c2cc(C(=O)Nc3ccncc3)ccc2CN)c1	Stable	91 min	2.9 nM	8 nM	
NCc1ccc(C(=O)Nc2ccncc2)cc1-c1cccc(C(=O)OCC2CCCCC2)c1	Stable	99 min	48 nM		
NCc1ccc(C(=O)Nc2ccncc2)cc1-c1cccc(C(=O)OCc2ccccc2)c1	Stable	64 min	45 nM		
CCCOC(=O)c1cccc(-c2cc(C(=O)Nc3ccncc3F)ccc2CN)c1	Stable	19 min	5.1 nM		

Now from value to compound, other results behind:

Stability [1]	half-life [2]	IC50 [3]	EC50 [6]	Compound	other results
Stable	22 min	5.5 nM		CCCCOC(=O)c1cccc(-c2cc(C(=O)Nc3ccncc3)ccc2CN)c1	
Stable	< 5 min	2.5 nM	16 nM	NCc1ccc(C(=O)Nc2ccncc2F)cc1-c1cccc(C(=O)OCC2CCCO2)c1 (stereo not given)	Activity [7]: Non-toxic; Activity [8]: 28.7%; Activity [9]: Active; Activity ([9]; record 2): 0.5%; half-life at 20 µM [10]: 116 min; Drug degradation [11]: 2.71 pmol/min/mg; Drug degradation [12]: 1 pmol/min/mg; Drug degradation [13]: 1.52 pmol/min/mg; Drug degradation [14]: 0.22 pmol/min/mg; Drug degradation [15]: 0.12 pmol/min/mg
	> 120 min	1.2 nM	6.1 nM	CC(N)c1ccc(C(=O)Nc2ccncc2)cc1-c1ccc(F)cc1 (stereo not given)	metabolised at 1 h [4]: < 5%
Stable	65 min	7.8 nM	130 nM	COC(=O)c1cccc(-c2cc(C(=O)Nc3ccncc3F)ccc2CN)c1	
Stable	17 min	13 nM	52 nM	NCc1ccc(C(=O)Nc2ccncc2F)cc1-c1cccc(C(=O)OCC2CCCC2)c1	
Stable	18 min	8.7 nM		NCc1ccc(C(=O)Nc2ccncc2F)cc1-c1cccc(C(=O)OC2CCCOC2)c1 (stereo not given)	
Stable	18 min	1.4 nM	9.1 nM	CCCOC(=O)c1cccc(-c2cc(C(=O)Nc3ccncc3)ccc2CN)c1	
Stable	26 min	1.5 nM	28 nM	COCCCOC(=O)c1cccc(-c2cc(C(=O)Nc3ccncc3)ccc2CN)c1	
Stable	41 min	< 1 nM		CCOC(=O)c1cccc(-c2cc(C(=O)Nc3ccncc3)ccc2CN)c1	
Stable	58 min	4.9 nM		CCCCCOC(=O)c1cccc(-c2cc(C(=O)Nc3ccncc3)ccc2CN)c1	
	> 120 min	55 nM	> 1000 nM	NCc1ccc(C(=O)Nc2ccncc2F)cc1-c1cccc(C(=O)O)c1	metabolised at 1 h [4]: < 5%; Papp at 5 h, 10 µM [5]: < 0.01 ×10⁻⁶ cm/s
	> 120 min		200 nM	C[C@@H](N)[C@H]1CC[C@H](C(=O)Nc2ccncc2)CC1 [Y-27632]	metabolised at 1 h [4]: < 5%
